Laboratory results: ChEMBL document CHEMBL1127858, “Synthesis and evaluation of the anti-HIV activity of aza and deaza analogues of isoddA and their phosphates as prodrugs” (J Med Chem, 1994)

Experiments:
[1] = Ratio of CC50 value that of EC50 value(HIV-2); type: functional
In short: (§1)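 Selectivity index as the CC50/EC50 ratio. CC50 comes from mock-infected MT-4 viability by MTT. EC50 comes from MTT-measured protection of MT-4 cells infected with 100 CCID50 of HIV-1 IIIB or HIV-2 CBL 20. Data are means of three experiments.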

MT4 [2] = assay: Concentration required to reduce the viability of mock-infected MT-4 cells by 50% (4 days); type: functional; details: Homo sapiens, MT4, 96 h
In short: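 Mock-infected MT-4 cells (1 × 10⁴ per well) in RPMI with 10% FCS, exposed to a range of compound concentrations and incubated 4 days at 37 °C. Viable cells counted by MTT. CC50 is the dose cutting viability by 50%. Mean of three independent experiments. Cultures were checked periodically for mycoplasma.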

MT4 [3] = assay: Effective concentration required to achieve 50% protection of MT-4 cells against cytopathic effect of HIV-2 (8 days); type: functional, cell-based; details: Homo sapiens, MT4, 192 h
In short: (§2)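 MT-4 cells (1 × 10⁴ per well, RPMI with 10% FCS) with various compound concentrations, infected with 100 CCID50 of HIV-2 CBL 20 from persistently infected CEM supernatant. Viable cells read by MTT. EC50 is the dose giving 50% protection from virus cytopathicity. Mean of three independent experiments.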

MT4 [4] = assay: Effective concentration required to achieve 50% protection of MT-4 cells against cytopathic effect of HIV-1 (4 days); type: functional, cell-based; details: Homo sapiens, MT4, 96 h
In short: as §2, with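 “HIV-1 IIIB” for “HIV-2 CBL 20”, “H9/IIIB” for “CEM”, “After 4 days at 37 °C, viable” for “Viable”, “experiments. Cytotoxicity run in parallel.” for “experiments.”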

[5] = Ratio of CC50 value that of EC50 value(HIV-1); type: functional; in short: as §1

SMILES | Ratio [1] | CC50 (MT4 [2]) | EC50 (MT4 [3]) | EC50 (MT4 [4]) | Ratio [5]
COC(=O)C(C)NP(=O)(OCC1CC(n2cnc3c(N)ncnc32)CO1)Oc1ccccc1 (configuration not stated) | 65 | 2.9 µM | 0.04 µM | 0.06 µM | 48
Nc1nccc2c1nnn2C1COC(CO)C1 (configuration not stated) |  | > 425 µM | > 425 µM | > 425 µM | 
Nc1ccnc2c1nnn2C1COC(CO)C1 (configuration not stated) |  | > 425 µM | > 425 µM | > 425 µM | 
Cc1cn([C@H]2C[C@H](N=[N+]=[N-])[C@@H](CO)O2)c(=O)[nH]c1=O [ZIDOVUDINE] |  | > 80 µM | 0.04 µM | 0.01 µM | 
Nc1ccnc2c1nnn2C1COC(COP(=O)(OCC(Cl)(Cl)Cl)OCC(Cl)(Cl)Cl)C1 (configuration not stated) |  | > 100 µM | > 100 µM | > 100 µM | 
Nc1nccc2c1nnn2C1COC(COP(=O)(OCC(Cl)(Cl)Cl)OCC(Cl)(Cl)Cl)C1 (configuration not stated) |  | > 173 µM | > 173 µM | > 173 µM | 
COC(=O)C(C)NP(=O)(OCC1CC(n2nnc3c(N)ncnc32)CO1)Oc1ccccc1 (configuration not stated) | 1.4 | 146 µM | 105 µM | 17 µM | 8.5
Nc1ncnc2c1nnn2C1COC(COP(=O)(OCC(Cl)(Cl)Cl)OCC(Cl)(Cl)Cl)C1 (configuration not stated) |  | 92 µM | > 92 µM | > 92 µM | 
Nc1ccnc2c1ncn2C1COC(CO)C1 (configuration not stated) |  | > 425 µM | > 425 µM | > 425 µM | 
Nc1nccc2c1ncn2C1COC(CO)C1 (configuration not stated) |  | > 425 µM | > 425 µM | > 425 µM | 
Nc1ncnc2c1ncn2C1COC(COP(=O)(OCC(Cl)(Cl)Cl)OCC(Cl)(Cl)Cl)C1 (configuration not stated) |  | ≥ 173 µM | > 173 µM | 87 µM | > 2
Nc1nccc2c1ncn2C1COC(COP(=O)(OCC(Cl)(Cl)Cl)OCC(Cl)(Cl)Cl)C1 (configuration not stated) |  | 34 µM | > 34 µM | > 34 µM | 
O=c1[nH]cnc2c1ncn2[C@H]1CC[C@@H](CO)O1 [DIDANOSINE] | > 38 | > 425 µM | 11 µM | 10 µM | > 42
Nc1ncnc2c1ncn2[C@H]1CO[C@@H](CO)C1 | > 13 | > 425 µM | 32 µM | 21 µM | > 20
Nc1ccnc2c1ncn2C1COC(COP(=O)(OCC(Cl)(Cl)Cl)OCC(Cl)(Cl)Cl)C1 (configuration not stated) |  | > 100 µM | > 100 µM | > 100 µM | 
Nc1ncnc2c1nnn2C1COC(CO)C1 (configuration not stated) |  | > 425 µM | > 425 µM | > 425 µM | 
